According to ChEMBL document CHEMBL5154669, “G-Quadruplex DNA as a Target in Pathogenic Bacteria: Efficacy of an Extended Naphthalene Diimide Ligand and Its Mode of Action” (J Med Chem, 2022):
Values after ≈ are worked out from the molar mass of the structure shown. Values belong to the molecule of their own block, whether it stands above or below them. Active and inactive are the calls of the source. The rule behind the calls is not given here. Where a SMILES comes first, the peptide text is derived from it. Bridges are numbered along the chain shown (N, C = ends). [ ]: non-standard residue; d: D form. The star is where a group is joined. X1 = CC[C@H](C)CCCCC(=O)*; Orn = NCCC[C@H](N)C(=O)O; Dab = NCC[C@H](N)C(=O)O

Legend:
Escherichia coli [1] = assay: Bacteriolytic activity against Escherichia coli LMG 8223 incubated for 2 hrs; format: functional, organism-based
Procedure, shortened: (§1)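 Cultures grown 20 h were washed three times in HEPES with 5% glucose, adjusted to OD600 0.5 and exposed at 37 °C. OD600 was followed every 15 min for 2 h. Controls for E. coli were polymyxin B (2 μM) and erythromycin (32 μM). Controls for Gram-positive strains were gramicidin S (2 μM) and chloramphenicol (16 μM). Cells were then spotted on cMHB agar, 20 h, 37 °C, in triplicate.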

Enterococcus faecium [2] = assay: Bacteriolytic activity against Enterococcus faecium LMG 16003 incubated for 2 hrs; format: functional, organism-based; procedure, shortened: as §1
Staphylococcus aureus [3] = assay: Bacteriolytic activity against Staphylococcus aureus LMG 8224 incubated for 2 hrs; format: functional, organism-based; procedure, shortened: as §1
Bacillus cereus [4] = assay: Bacteriolytic activity against Bacillus cereus ATCC 10987 incubated for 2 hrs; format: functional, organism-based; procedure, shortened: as §1
DNA [5] = assay: Stabilization of Escherichia coli in G-quadruplex DNA GGG GGA GGA GGA CGG GGG assessed as melting temperature at 10 uM incubated for 16 hrs by […]; format: nucleic-acid assay
Procedure, shortened: (§2)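 Readout was CD melting, not FRET: 2.5 μM oligonucleotide in 10 mM lithium cacodylate pH 7.4 with KCl set per sequence (initial Tm 60-70 °C). Annealed 95 °C 5 min, cooled to room temperature over 4 h, then ligand 10 μM (4 equiv) equilibrated 16 h at 20 °C. Ellipticity at 260 nm tracked every 0.1 °C, 20-95 °C at 5 °C/min; Tm by van't Hoff two-state fit.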

DNA [6] = assay: Stabilization of Staphylococcus aureus in G Quadruplex DNA GGGGCTAATTGGGGCTGGTGG assessed as change in melting temperature at 10 uM incubated for 16 hrs by […]; format: nucleic-acid assay; procedure, shortened: as §2
[7] = tested on: Staphylococcus epidermidis; assay: Antibacterial activity against Staphylococcus epidermidis Tu3298 assessed as inhibition of bacterial growth incubated for 20 hrs by CLSI based broth microdilution method; format: functional
Procedure, shortened: (§3)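 Broth microdilution in cation-adjusted Mueller-Hinton broth following CLSI guidelines. DMSO stocks were at 10 mM; compounds were twofold serially diluted over 128 to 2 μM. The inoculum was at 5 × 10⁵, prepared from colonies grown 20 h at 37 °C and adjusted to 0.5 McFarland. Plates ran 20 h at 37 °C with OD600 read-out. MIC was the lowest concentration inhibiting visible growth, in triplicate.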

Salmonella enterica = assay: Antibacterial activity against Salmonella enterica LMG 07233 assessed as inhibition of bacterial growth incubated for 20 hrs by CLSI based broth microdilution method; format: functional; procedure, shortened: as §3
Bacillus cereus [8] = assay: Antibacterial activity against Bacillus cereus ATCC 10987 assessed as inhibition of bacterial growth incubated for 20 hrs by CLSI based broth microdilution method; format: functional; procedure, shortened: as §3
Enterococcus faecium [9] = assay: Antibacterial activity against Enterococcus faecium LMG 16003 assessed as inhibition of bacterial growth incubated for 20 hrs by CLSI based broth microdilution method; format: functional; procedure, shortened: as §3
DNA [10] = assay: Stabilization of Escherichia coli in G-quadruplex DNA GGG GGA GGA GGA CGG GGG assessed as change in melting temperature at 10 uM incubated for 16 hrs by FRET method; format: nucleic-acid assay; settings: in the assay text read “by CD melting method” for “by FRET method”; procedure, shortened: as §2
Enterococcus faecium [11] = assay: Antibacterial activity against Enterococcus faecium LMG 11423 assessed as inhibition of bacterial growth incubated for 20 hrs by CLSI based broth microdilution method; settings: LMG 11423, 20 h
Escherichia coli [12] = assay: Antibacterial activity against Escherichia coli LMG 8223 assessed as inhibition of bacterial growth incubated for 20 hrs by CLSI based broth microdilution method; format: functional; procedure, shortened: as §3
DNA [13] = assay: Stabilization of Staphylococcus aureus in G-quadruplex DNA GGGTTTGGGGCGGCGGTTGG assessed as change in melting temperature at 10 uM incubated for 16 hrs by FRET method; format: nucleic-acid assay
DNA [14] = assay: Stabilization of Staphylococcus aureus in G Quadruplex DNA GGGGCTAATTGGGGCTGGTGG assessed as melting at 10 uM incubated for 16 hrs temperature by […]; format: nucleic-acid assay; procedure, shortened: as §2
Klebsiella pneumoniae = assay: Antibacterial activity against Klebsiella pneumoniae LMG 20218 assessed as inhibition of bacterial growth incubated for 20 hrs by CLSI based broth microdilution method; format: functional; procedure, shortened: as §3
DNA [15] = assay: Stabilization of Staphylococcus aureus in G-quadruplex DNA GGGTTTGGGGCGGCGGTTGG assessed as melting temperature at 10 uM incubated for 16 hrs by […]; format: nucleic-acid assay; procedure, shortened: as §2
Enterobacter cloacae = assay: Antibacterial activity against Enterobacter cloacae LMG 02783 assessed as inhibition of bacterial growth incubated for 20 hrs by CLSI based broth microdilution method; format: functional; procedure, shortened: as §3
Acinetobacter baumannii = assay: Antibacterial activity against Acinetobacter baumannii LMG 01041 assessed as inhibition of bacterial growth incubated for 20 hrs by CLSI based broth microdilution method; format: functional; procedure, shortened: as §3
Pseudomonas aeruginosa = assay: Antibacterial activity against Pseudomonas aeruginosa LMG 6395 assessed as inhibition of bacterial growth incubated for 20 hrs by CLSI based broth microdilution method; format: functional; procedure, shortened: as §3
DNA [16] = assay: Stabilization of Staphylococcus aureus in G-quadruplex DNA GGA AGG AGG GGT GAC AGG G assessed as melting temperature at 10 uM incubated for 16 hrs […]; format: nucleic-acid assay; procedure, shortened: as §2
Staphylococcus aureus [17] = assay: Antibacterial activity against Staphylococcus aureus LMG 15975 assessed as inhibition of bacterial growth incubated for 20 hrs by CLSI based broth microdilution method; format: functional; procedure, shortened: as §3
Enterococcus faecalis [18] = assay: Antibacterial activity against Enterococcus faecalis LMG 16216 assessed as inhibition of bacterial growth incubated for 20 hrs by CLSI based broth microdilution method; format: functional; procedure, shortened: as §3
Staphylococcus aureus [19] = assay: Antibacterial activity against Staphylococcus aureus LMG 10147 assessed as inhibition of bacterial growth incubated for 20 hrs by CLSI based broth microdilution method; format: functional; procedure, shortened: as §3
Klebsiella aerogenes = assay: Antibacterial activity against Enterobacter aerogenes LMG 02094 assessed as inhibition of bacterial growth incubated for 20 hrs by CLSI based broth microdilution method; format: functional; procedure, shortened: as §3
Enterococcus faecalis [20] = assay: Antibacterial activity against Enterococcus faecalis V583 assessed as inhibition of bacterial growth incubated for 20 hrs by CLSI based broth microdilution method; format: functional; procedure, shortened: as §3
DNA [21] = assay: Stabilization of Escherichia coli in G-quadruplex DNA GGG GCG GGG TGG GTT GG assessed as change in melting temperature at 10 uM incubated for 16 hrs by CD melting method
DNA [22] = assay: Stabilization of Escherichia coli in G-quadruplex DNA GGT GGG GAG GGG TAA GGG G assessed as change in melting temperature at 10 uM incubated for 16 hrs by FRET method; format: nucleic-acid assay; settings: in the assay text read “by CD melting method” for “by FRET method”; procedure, shortened: as §2
DNA [23] = assay: Stabilization of Escherichia coli in G-quadruplex DNA GGT GGG GAG GGG TAA GGG G assessed as melting temperature at 10 uM incubated for 16 hrs by […]; format: nucleic-acid assay; procedure, shortened: as §2
Bacillus cereus [24] = assay: Antibacterial activity against Bacillus cereus ATCC 14579 assessed as inhibition of bacterial growth incubated for 20 hrs by CLSI based broth microdilution method; format: functional; procedure, shortened: as §3
Staphylococcus aureus [25] = assay: Antibacterial activity against Staphylococcus aureus LMG 8224 assessed as inhibition of bacterial growth incubated for 20 hrs by CLSI based broth microdilution method; format: functional; procedure, shortened: as §3
DNA [26] = assay: Stabilization of Escherichia coli in G-quadruplex DNA GGG GCG GGG TGG GTT GG assessed as melting temperature at 10 uM incubated for 16 hrs by FRET method; format: nucleic-acid assay
DNA [27] = assay: Stabilization of Staphylococcus aureus in G-quadruplex DNA GGA AGG AGG GGT GAC AGG G assessed as change in melting temperature at 10 uM incubated for 16 hrs by […]; format: nucleic-acid assay; procedure, shortened: as §2
Enterococcus faecalis [28] = assay: Antibacterial activity against Enterococcus faecalis LMG 08222 assessed as inhibition of bacterial growth incubated for 20 hrs by CLSI based broth microdilution method; format: functional; procedure, shortened: as §3

SMILES: CC[C@H](C)CCCCC(=O)N[C@@H](CCN)C(=O)N[C@H](C(=O)N[C@@H](CCN)C(=O)N[C@H]1CCNC(=O)[C@H]([C@@H](C)O)NC(=O)[C@H](CCN)NC(=O)[C@H](CCN)NC(=O)[C@H](CC(C)C)NC(=O)[C@@H](Cc2ccccc2)NC(=O)[C@H](CCN)NC1=O)[C@@H](C)O (X1-[Dab]T[Dab][Dab][Dab][dF]L[Dab][Dab]T; lactam 4-C)
Activity (Escherichia coli [1]): Active | Activity (Enterococcus faecium [2]): Active | Activity (Staphylococcus aureus [3]): Active | Activity (Bacillus cereus [4]): Active

SMILES: CC(C)C[C@@H]1NC(=O)[C@H](CCCN)NC(=O)[C@H](C(C)C)NC(=O)[C@@H]2CCCN2C(=O)[C@@H](Cc2ccccc2)NC(=O)[C@H](CC(C)C)NC(=O)[C@H](CCCN)NC(=O)[C@H](C(C)C)NC(=O)[C@@H]2CCCN2C(=O)[C@@H](Cc2ccccc2)NC1=O (cyclo(V[Orn]L[dF]PV[Orn]L[dF]P))
Activity (Escherichia coli [1]): Active | Activity (Enterococcus faecium [2]): Active | Activity (Staphylococcus aureus [3]): Active | Activity (Bacillus cereus [4]): Active

Tm (DNA [5]): 92.8 °C | ΔTm (DNA [6]): 16.6 °C | MIC [7]: 128 µM (≈ 63.2 µg/mL) | MIC (Salmonella enterica): > 128 µM | MIC (Bacillus cereus [8]): 64 µM (≈ 31.6 µg/mL) | MIC (Enterococcus faecium [9]): 16 µM (≈ 7.9 µg/mL) | ΔTm (DNA [10]): 22.8 °C | MIC (Enterococcus faecium [11]): 16 µM (≈ 7.9 µg/mL) | MIC (Escherichia coli [12]): > 128 µM | ΔTm (DNA [13]): 14.9 °C | Tm (DNA [14]): 77.6 °C | MIC (Klebsiella pneumoniae): > 128 µM | Tm (DNA [15]): 74.3 °C | MIC (Enterobacter cloacae): > 128 µM | MIC (Acinetobacter baumannii): 64 µM (≈ 31.6 µg/mL) | MIC (Pseudomonas aeruginosa): > 128 µM | Tm (DNA [16]): 76.2 °C | MIC (Staphylococcus aureus [17]): 128 µM (≈ 63.2 µg/mL) | MIC (Enterococcus faecalis [18]): 32 µM (≈ 15.8 µg/mL) | MIC (Staphylococcus aureus [19]): 128 µM (≈ 63.2 µg/mL) | MIC (Klebsiella aerogenes): 64 µM (≈ 31.6 µg/mL) | MIC (Enterococcus faecalis [20]): 32 µM (≈ 15.8 µg/mL) | ΔTm (DNA [21]): 14.3 °C | ΔTm (DNA [22]): 12.2 °C | Tm (DNA [23]): 72.2 °C | MIC (Bacillus cereus [24]): 64 µM (≈ 31.6 µg/mL) | MIC (Staphylococcus aureus [25]): 128 µM (≈ 63.2 µg/mL) | Tm (DNA [26]): 78 °C | ΔTm (DNA [27]): 12 °C | MIC (Enterococcus faecalis [28]): 64 µM (≈ 31.6 µg/mL)
SMILES: CCCNc1cc2c3c(ccc4c3c1C(=O)N(CCCN(C)C)C4=O)C(=O)N(CCCN(C)C)C2=O
